{
  "source": "ChEMBL document CHEMBL1671644",
  "about": "“Inhibition of human immunodeficiency virus type 1 infection by the candidate microbicide dapivirine, a nonnucleoside reverse transcriptase inhibitor” (Antimicrob Agents Chemother, 2009)",
  "key": {"[1]": {"test_system": "Human immunodeficiency virus 1", "assay": "Antiviral activity against HIV-1 Bal infected in human cervical tissue explants assessed as inhibition of dissemination of virus via migratory cells after 2 hrs", "type": "functional, organism-based", "outline": "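Explants were pretreated with drug for 1 h, then exposed to HIV-1BaL for 2 h with drug present and washed. Cells that migrated out overnight were washed and cocultured with PM-1 cells (4 x 10^4/well) for about 10 days. Transfer was read as p24 by ELISA in coculture supernatant (detection limit 300 pg/ml). Two donors, triplicate.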"}, "[2]": {"test_system": "Human immunodeficiency virus 1", "assay": "Antiviral activity against HIV-1 Bal infected in 1 hr compound pretreated human ectocervical explant tissue assessed as inhibition of viral replication at 0.1 nM by RT-PCR", "type": "functional, organism-based", "outline": "(§1)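 Ectocervical explants were pretreated with drug for 1 h, then exposed to HIV-1BaL (two 50% tissue infectious doses, about 10^4 TCID50 on PM-1) for 2 h at 37°C with drug present. Explants were washed and cultured overnight, then cultured separately for 10 days. Tissue was proteinase K-digested and proviral LTR DNA measured by multiplex qPCR against β-actin (10 copies/10^5 cells sensitivity). Two donors, triplicate.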"}, "[3]": {"assay": "Toxicity against human cervical tissue explants at 1 mM after 24 hrs by MTT assay", "settings": "1000 µM", "outline": "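Uninfected ectocervical explants were exposed to drug for 2 or 24 h. Viability was measured by MTT reduction per milligram of tissue relative to unexposed explants, either immediately or after overnight culture. Three or four donors, triplicate.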"}, "[4]": {"assay": "Selectivity index, ratio of CC50 for human TZM-bl cells to IC50 for HIV-1 Bal", "type": "functional", "outline": "(§2)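 Selectivity index is CC50/IC50, using values determined in the same time period. CC50 was measured by MTT for TZM-bl and PM-1 cells and by trypan blue exclusion after 14 days for macrophages. Both were fitted by nonlinear regression.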"}, "[5]": {"assay": "Selectivity index, ratio of CC50 for human monocyte derived macrophages to IC50 for HIV-1 Bal", "type": "functional", "outline": "as §2"}, "[6]": {"assay": "Selectivity index, ratio of CC50 for human TZM-bl cells to IC50 for HIV-1 3B", "type": "functional", "outline": "as §2"}, "[7]": {"assay": "Selectivity index, ratio of CC50 for human MT-4 cells to IC50 for HIV-1 3B", "type": "functional, MT4"}, "[8]": {"test_system": "Human immunodeficiency virus 1", "assay": "Antiviral activity against HIV-1 subtype CRF01_AE V022820 infected in human MT4 cells assessed as inhibition of viral replication relative to HIV-1 3B", "type": "functional", "outline": "(§3)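 MT-4 cells (3 x 10^4/well) infected with site-directed mutants or recombinant clinical isolates (200 TCID50/well) with drug, cultured 3 to 5 days. Viability read by MTT colorimetric antivirogram assay. IC50 by nonlinear regression; fold change = IC50 for the test isolate / IC50 for wild-type HIV-1 IIIB tested in parallel (mean or median).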"}, "[9]": {"test_system": "Human immunodeficiency virus 1", "assay": "Antiviral activity against HIV-1 subtype B V022813 infected in human MT4 cells assessed as inhibition of viral replication relative to HIV-1 3B", "type": "functional", "outline": "as §3"}, "[10]": {"test_system": "Human immunodeficiency virus 1", "assay": "Antiviral activity against HIV-1 subtype B V022814 infected in human MT4 cells assessed as inhibition of viral replication relative to HIV-1 3B", "type": "functional", "outline": "as §3"}, "[11]": {"test_system": "Human immunodeficiency virus 1", "assay": "Antiviral activity against HIV-1 subtype C V022816 infected in human MT4 cells assessed as inhibition of viral replication relative to HIV-1 3B", "type": "functional", "outline": "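Recombinant clinical HIV-1 isolates (200 TCID50/well) were tested in MT-4 cells (3 x 10^4/well) over 3–5 days, with an MTT viability read-out. IC50 was fitted by nonlinear regression. Fold change is the isolate IC50 divided by the HIV-1IIIB IC50, tested in parallel.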"}, "[12]": {"test_system": "Human immunodeficiency virus 1", "assay": "Antiviral activity against HIV-1 subtype C V022829 infected in human MT4 cells assessed as inhibition of viral replication relative to HIV-1 3B", "type": "functional", "outline": "as §3"}, "[13]": {"test_system": "Human immunodeficiency virus 1", "assay": "Antiviral activity against HIV-1 subtype D V022818 infected in human MT4 cells assessed as inhibition of viral replication relative to HIV-1 3B", "type": "functional", "outline": "as §3"}, "[14]": {"test_system": "Human immunodeficiency virus 1", "assay": "Antiviral activity against HIV-1 subtype CRF05_DF V022824 harboring NNRTI V106I mutant infected in human MT4 cells assessed as inhibition of viral replication relative to HIV-1 3B", "type": "functional", "outline": "as §3"}, "[15]": {"test_system": "Human immunodeficiency virus 1", "assay": "Antiviral activity against HIV-1 SM024 harboring NNTRI 190A mutant infected in human MT4 cells assessed as inhibition of viral replication relative to HIV-1 3B", "type": "functional", "outline": "as §3"}, "[16]": {"test_system": "Human immunodeficiency virus 1", "assay": "Antiviral activity against HIV-1 SM026 harboring NNTRI 103N and 181C mutant infected in human MT4 cells assessed as inhibition of viral replication relative to HIV-1 3B", "type": "functional", "outline": "as §3"}, "[17]": {"test_system": "Human immunodeficiency virus 1", "assay": "Antiviral activity against HIV-1 SM051 harboring NNTRI 100I and 103N mutant infected in human MT4 cells assessed as inhibition of viral replication relative to HIV-1 3B", "type": "functional", "outline": "as §3"}, "[18]": {"test_system": "Human immunodeficiency virus 1", "assay": "Antiviral activity against HIV-1 SM058 harboring NNTRI 227L and 106A mutant infected in human MT4 cells assessed as inhibition of viral replication relative to HIV-1 3B", "type": "functional", "outline": "as §3"}, "[19]": {"test_system": "Human immunodeficiency virus 1", "assay": "Antiviral activity against HIV-1 Bal infected in 1 hr compound pretreated human ectocervical explant tissue assessed as inhibition of viral replication by RT-PCR", "type": "functional, organism-based", "outline": "as §1"}, "[20]": {"test_system": "Human immunodeficiency virus 1", "assay": "Antiviral activity against HIV-1 Bal infected in 1 hr compound pretreated human ectocervical explant tissue assessed as inhibition of provirus formation at 1 nM by RT-PCR", "type": "functional", "settings": "Human immunodeficiency virus 1, Bal", "outline": "as §1"}, "[21]": {"test_system": "Human immunodeficiency virus 1", "assay": "Antiviral activity against HIV-1 Bal infected in human cervical tissue explants assessed as inhibition of dissemination of virus via migratory cells after 2 hrs in presence of 12.5% whole semen", "type": "functional, organism-based", "outline": "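Cervical explants were exposed to HIV-1BaL plus drug for 2 h in cervical mucus simulant or whole semen (final 12.5%), then washed. Migratory cells were cocultured with PM-1 indicator cells and infection read as p24 in coculture supernatant.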"}, "[22]": {"test_system": "Human immunodeficiency virus 1", "assay": "Antiviral activity against HIV-1 Bal infected in 2 hrs 100 nM compound pretreated human ectocervical explant tissue assessed as prolonged inhibition of viral infection post compound removal", "type": "functional", "outline": "(§4)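 Ectocervical explants were exposed to drug (0.01–10 µM) for 2 or 24 h at 37°C and washed. They received HIV-1BaL (2 h) on day 0, 2, 4 or 6 after drug removal, with no drug present. Read-outs at 10 days post-exposure: explant p24 ELISA, tissue proviral DNA by qPCR, and p24 in migratory cell–PM-1 cocultures. Three donors (2 h) or two donors (24 h), triplicate.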"}, "[23]": {"test_system": "Human immunodeficiency virus 1", "assay": "Antiviral activity against HIV-1 Bal infected in 2 hrs 10000 nM compound pretreated human ectocervical explant tissue assessed as prolonged inhibition of viral infection post compound removal measured after 4 days post compound removal", "type": "functional", "outline": "as §4"}, "[24]": {"test_system": "Human immunodeficiency virus 1", "assay": "Antiviral activity against HIV-1 Bal infected in 24 hrs 10 nM compound pretreated human ectocervical explant tissue assessed as prolonged inhibition of viral infection post compound removal", "type": "functional", "outline": "as §4"}, "[25]": {"test_system": "Human immunodeficiency virus 1", "assay": "Antiviral activity against HIV-1 3B infected in human MT4 cells after 3 to 5 days by MTT assay", "settings": "Human immunodeficiency virus 1, 3B, MT4, 72 to 120 h"}, "[26]": {"test_system": "Human immunodeficiency virus 1", "assay": "Antiviral activity against HIV-1 Bal infected in human monocyte derived macrophages after 14 days by p24 assay", "settings": "Human immunodeficiency virus 1, Bal, 336 h"}},
  "note": "Calls of active or inactive are those of the source. The rule behind the calls is not given here.",
  "data": [
    {"smiles": "Cc1cc(C)c(Nc2ccnc(Nc3ccc(C#N)cc3)n2)c(C)c1", "note": "[DAPIVIRINE]", "values": [
      {"measurement": "inhibition", "setting": "[1]", "value": "Active"},
      {"measurement": "inhibition", "setting": "[2]", "value": "Active"},
      {"measurement": "Activity", "setting": "[3]", "value": "Non-toxic"},
      {"measurement": "Selectivity Index", "setting": "[4]", "value": 9273},
      {"measurement": "Selectivity Index", "setting": "[5]", "value": 8333},
      {"measurement": "Selectivity Index", "setting": "[6]", "value": 20400},
      {"measurement": "Selectivity Index", "setting": "[7]", "value": 2389},
      {"measurement": "Ratio IC50", "setting": "[8]", "value": 0.9},
      {"measurement": "Ratio IC50", "setting": "[9]", "value": 0.7},
      {"measurement": "Ratio IC50", "setting": "[10]", "value": 0.8},
      {"measurement": "Ratio IC50", "setting": "[11]", "value": 1.8},
      {"measurement": "Ratio IC50", "setting": "[12]", "value": 1},
      {"measurement": "Ratio IC50", "setting": "[13]", "value": 1.4},
      {"measurement": "Ratio IC50", "setting": "[14]", "value": 0.7},
      {"measurement": "Ratio IC50", "setting": "[15]", "value": 1},
      {"measurement": "Ratio IC50", "setting": "[16]", "value": 63},
      {"measurement": "Ratio IC50", "setting": "[17]", "value": 2389},
      {"measurement": "Ratio IC50", "setting": "[18]", "value": 8},
      {"measurement": "Activity", "setting": "[19]", "value": "Dose-dependent effect"},
      {"measurement": "IC50", "setting": "[19]; Human immunodeficiency virus 1, Bal", "value": 0.2, "unit": "nM"},
      {"measurement": "inhibition at 0.001 µM", "setting": "[20]", "value": "> 99", "unit": "%"},
      {"measurement": "inhibition", "setting": "[21]", "value": "Active"},
      {"measurement": "inhibition (INH)", "setting": "[22]", "value": 90, "unit": "%"},
      {"measurement": "inhibition (INH)", "setting": "[23]", "value": 90, "unit": "%"},
      {"measurement": "inhibition (INH)", "setting": "[24]", "value": 90, "unit": "%"},
      {"measurement": "IC50", "setting": "[25]", "value": 0.9, "unit": "nM"},
      {"measurement": "IC50", "setting": "[26]", "value": 2.4, "unit": "nM"}
    ]}
  ]
}
